The results in this text go back to ChEMBL document CHEMBL1772954, “Antifungal, cytotoxic and SAR studies of a series of N-alkyl, N-aryl and N-alkylphenyl-1,4-pyrrolediones and related compounds” (Bioorg Med Chem, 2011).

Converted amounts (≈) assume the structure as drawn.

One data set deals with Aspergillus fumigatus. Put plainly: Antifungal activity against Aspergillus fumigatus ATCC 26934. The data set is classed as functional. The gist of the method:
(§1)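 Broth microdilution per CLSI M38-A2 in RPMI-1640 with MOPS at pH 7.0. Inoculum 1-5 × 10^3 CFU/mL, with twofold compound dilutions spanning 250-0.24 µg/ml (final DMSO <1%). Plates incubated at 35 °C, moist and dark, and read when the control fungus had grown. MIC is total growth inhibition. MFC comes from subculturing clear wells in duplicate onto SDA.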

A further data set concerns Trichophyton rubrum. Briefly: Antifungal activity against Trichophyton rubrum C 113 2000. The data set is classed as functional. The gist of the method:
(§2)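 Dermatophytes tested by CLSI M38-A2 microdilution in MOPS-buffered RPMI-1640 at pH 7.0. Inoculum 1-5 × 10^3 CFU/mL; compounds 250 to 0.24 µg/ml in twofold steps, final DMSO <1%. Incubated at 28 °C in a moist, dark chamber and read according to control growth. MIC is the lowest concentration with complete inhibition. MFC is the lowest concentration with no growth after duplicate subculture on SDA.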

A further data set deals with NCI-H460. Put plainly: Cytotoxicity against human H460 cells assessed as cell growth after 2 days by sulforhodamine B assay. In kind it is functional. The following applies: NCI-H460, 48 h. The gist of the method:
(§3)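 NCI cell lines were run by the Monks method: cells were plated with compounds from DMSO stocks and incubated 2 days at 37 °C in 5% CO2, in duplicate. Cells were fixed with cold TCA, stained with 0.4% SRB, and the bound dye was solubilized in 10 mM tris-base and read at 515 nm. The zero-day control was subtracted, and GI50 was taken from the curves.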

The test system of another data set is Nannizzia gypsea. Put plainly: Antifungal activity against Microsporum gypseum C 115 2000. The data set is classed as functional. Put shortly:
as §2

Data set [1] in a line: Cytotoxicity against human erythrocytes assessed as hemolysis by spectrometric analysis. The data set is classed as cell-based, Erythrocyte. Put shortly: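 Human heparinized red blood cells were washed in PBS at pH 7.0 and suspended at 4% in sterile 5% glucose. Compounds from DMSO stocks were diluted in 5% glucose to final concentrations of 250 to 0.24 µg/ml and incubated with the cells at 37 °C. Released hemoglobin was read at 540 nm. HC50 is the concentration giving 50% lysis relative to the drug-free value.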

The test system of the next data set is Cryptococcus neoformans. Put plainly: Antifungal activity against Cryptococcus neoformans ATCC 32264. The data set is classed as functional. Put shortly: (§4)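 CLSI M27-A3 broth microdilution in RPMI-1640 buffered to pH 7.0 with MOPS. Inoculum 1-5 × 10^3 CFU/mL. Compound twofold dilutions from 250 to 0.24 µg/ml, final DMSO <1%. Incubated at 35 °C in a moist, dark chamber and read at 48 h. MIC is the lowest concentration giving total growth inhibition. For MFC, 5 µL from clear wells was plated in duplicate on SDA; MFC is the lowest concentration with no growth.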

The next data set deals with Candida albicans. Put plainly: Antifungal activity against Candida albicans ATCC 10213. In kind it is functional. Put shortly: as §4
The subject of data set [2] is Trichophyton mentagrophytes. Briefly: Antifungal activity against Trichophyton mentagrophytes ATCC 9972. In kind it is functional. The gist of the method:
as §2

In another data set the test system is MCF7. Put plainly: Cytotoxicity against human MCF7 cells assessed as cell growth after 2 days by sulforhodamine B assay. The data set is classed as functional. The following applies: MCF7, 48 h. Put shortly: as §3
On the technique in general: Sulforhodamine B stains cellular protein and so reports cell mass.

For another data set, the system named is Aspergillus niger. Put plainly: Antifungal activity against Aspergillus niger ATCC 9029. The data set is classed as functional. Put shortly: as §1
In another data set the test system is Candida tropicalis. Put plainly: Antifungal activity against Candida tropicalis C 131 2000. The data set is classed as functional. The gist of the method: as §4
For a further data set, the system named is Aspergillus flavus. Put plainly: Antifungal activity against Aspergillus flavus ATCC 9170. The data set is classed as functional. The gist of the method:
as §1

Another data set deals with Saccharomyces cerevisiae. Put plainly: Antifungal activity against Saccharomyces cerevisiae ATCC 9763. In kind it is functional. Put shortly: as §4
The test system of another data set is SF-268. Put plainly: Cytotoxicity against human SF268 cells assessed as cell growth after 2 days by sulforhodamine B assay. In kind it is functional. The settings on record: SF-268, 48 h. Put shortly:
as §3

The MFC is the lowest tested concentration that kills the fungus rather than only halting it. What is called MIC is the lowest concentration that inhibits growth of the organism. A low value points to inhibition by little substance. The term GI50 denotes the concentration that inhibits growth by half. As a reminder, the HC50 is the concentration that lyses half of the red blood cells.

As for `O=C1C=CC(=O)N1CCc1ccccc1`, the minimal fungicidal concentration (MFC) is 31.2 µg/mL (≈ 155 µM) with Aspergillus fumigatus; 3.9 µg/mL (≈ 19.4 µM) against Trichophyton rubrum; 7.81 µg/mL (≈ 38.8 µM) with Nannizzia gypsea; 15.6 µg/mL (≈ 77.7 µM) against Cryptococcus neoformans; 15.6 µg/mL (≈ 77.7 µM) in [2]; 15.6 µg/mL (≈ 77.7 µM) with Aspergillus niger. Also, the results for the MFC in the data set with Aspergillus flavus and against Saccharomyces cerevisiae were 31.2 µg/mL (≈ 155 µM) and 7.81 µg/mL (≈ 38.8 µM), respectively. Further, the minimal inhibitory concentration (MIC) worked out at 31.2 µg/mL (≈ 155 µM) in the data set with Aspergillus fumigatus; 1.95 µg/mL (≈ 9.69 µM) against Trichophyton rubrum; 3.9 µg/mL (≈ 19.4 µM) in the data set with Nannizzia gypsea; 7.81 µg/mL (≈ 38.8 µM) with Cryptococcus neoformans; 3.9 µg/mL (≈ 19.4 µM) with Candida albicans; 7.81 µg/mL (≈ 38.8 µM) in data set [2]. The MIC in the data set with Aspergillus niger amounted to 15.6 µg/mL (≈ 77.7 µM); against Candida tropicalis, 15.6 µg/mL (≈ 77.7 µM); with Aspergillus flavus, 31.2 µg/mL (≈ 155 µM); in the data set with Saccharomyces cerevisiae, 3.9 µg/mL (≈ 19.4 µM). The GI50 in the data set on NCI-H460 turned out to be 4.7 µg/mL (≈ 23.4 µM); with MCF7, 3.6 µg/mL (≈ 17.9 µM); in the data set on SF-268, 4.1 µg/mL (≈ 20.4 µM). Further, in data set [1], the 50% haemolytic concentration (HC50) was above 250 µg/mL.

On to `O=C1C=CC(=O)N1c1ccc(I)cc1`, for which the MFC in the data set on Aspergillus fumigatus turned out to be 125 µg/mL (≈ 418 µM); against Trichophyton rubrum it was 7.81 µg/mL (≈ 26.1 µM); against Nannizzia gypsea, 7.81 µg/mL (≈ 26.1 µM); with Cryptococcus neoformans, 15.6 µg/mL (≈ 52.3 µM); with Candida albicans, 62.5 µg/mL (≈ 209 µM); in data set [2], 7.81 µg/mL (≈ 26.1 µM). In addition, the minimum fungicidal concentration (MFC) with Aspergillus niger came to 125 µg/mL (≈ 418 µM); against Candida tropicalis, 62.5 µg/mL (≈ 209 µM); with Aspergillus flavus, 125 µg/mL (≈ 418 µM); against Saccharomyces cerevisiae, 7.81 µg/mL (≈ 26.1 µM). In addition, the MIC against Aspergillus fumigatus is 62.5 µg/mL (≈ 209 µM); in the data set with Trichophyton rubrum, 3.9 µg/mL (≈ 13 µM); in the data set with Nannizzia gypsea it was 3.9 µg/mL (≈ 13 µM); in the data set on Cryptococcus neoformans, 7.81 µg/mL (≈ 26.1 µM); with Candida albicans it was 31.2 µg/mL (≈ 104 µM); in [2], 3.9 µg/mL (≈ 13 µM). The MIC was 62.5 µg/mL (≈ 209 µM) in the data set on Aspergillus niger, 31.2 µg/mL (≈ 104 µM) in the data set with Candida tropicalis, 62.5 µg/mL (≈ 209 µM) with Aspergillus flavus and 7.81 µg/mL (≈ 26.1 µM) against Saccharomyces cerevisiae. Moreover, the GI50 with NCI-H460, in the data set with MCF7 and with SF-268 was above 10 µg/mL in each case. The concentration for 50% haemolysis (HC50) in data set [1] was above 250 µg/mL.

In the case of `CCCCN1C(=O)C=CC1=O`, the minimal fungicidal concentration (MFC) worked out at 1.95 µg/mL (≈ 12.7 µM) against Aspergillus fumigatus; 1.95 µg/mL (≈ 12.7 µM) against Trichophyton rubrum; 3.9 µg/mL (≈ 25.5 µM) against Nannizzia gypsea; 7.81 µg/mL (≈ 51 µM) with Cryptococcus neoformans; 15.6 µg/mL (≈ 102 µM) in the data set with Candida albicans; 3.9 µg/mL (≈ 25.5 µM) in [2]. For the same molecule, the minimal fungicidal concentration (MFC) stood at 3.9 µg/mL (≈ 25.5 µM) against Aspergillus niger, 3.9 µg/mL (≈ 25.5 µM) against Candida tropicalis, 7.81 µg/mL (≈ 51 µM) in the data set on Aspergillus flavus and 1.95 µg/mL (≈ 12.7 µM) in the data set with Saccharomyces cerevisiae. Moreover, the MIC in the data set on Aspergillus fumigatus is 1.95 µg/mL (≈ 12.7 µM); in the data set on Trichophyton rubrum, 1.95 µg/mL (≈ 12.7 µM); in the data set with Nannizzia gypsea it was 3.9 µg/mL (≈ 25.5 µM); in the data set with Cryptococcus neoformans, 3.9 µg/mL (≈ 25.5 µM); against Candida albicans, 3.9 µg/mL (≈ 25.5 µM); in [2] it was 1.95 µg/mL (≈ 12.7 µM). For the same molecule, the MIC with Aspergillus niger was determined as 3.9 µg/mL (≈ 25.5 µM); against Candida tropicalis, 3.9 µg/mL (≈ 25.5 µM); with Aspergillus flavus, 1.95 µg/mL (≈ 12.7 µM); against Saccharomyces cerevisiae, 1.95 µg/mL (≈ 12.7 µM). For the same molecule, the GI50 in the data set with NCI-H460, in the data set on MCF7 and in the data set on SF-268 was above 10 µg/mL throughout. Moreover, in data set [1], the HC50 was above 250 µg/mL.

`O=C1C=CC(=O)N1c1ccc(Cl)cc1`: the MFC with Aspergillus fumigatus stood at 125 µg/mL (≈ 602 µM); against Trichophyton rubrum, 7.81 µg/mL (≈ 37.6 µM); against Nannizzia gypsea, 7.81 µg/mL (≈ 37.6 µM); in the data set on Cryptococcus neoformans it was 7.81 µg/mL (≈ 37.6 µM); with Candida albicans, 62.5 µg/mL (≈ 301 µM); in data set [2] it was 7.81 µg/mL (≈ 37.6 µM). Besides, the MFC with Aspergillus niger came out at 62.5 µg/mL (≈ 301 µM); against Candida tropicalis, 15.6 µg/mL (≈ 75.3 µM); with Aspergillus flavus, 125 µg/mL (≈ 602 µM); against Saccharomyces cerevisiae, 7.81 µg/mL (≈ 37.6 µM). Further, the MIC against Aspergillus fumigatus was 62.5 µg/mL (≈ 301 µM); with Trichophyton rubrum it was 3.9 µg/mL (≈ 18.8 µM); against Nannizzia gypsea it was 3.9 µg/mL (≈ 18.8 µM); against Cryptococcus neoformans it was 3.9 µg/mL (≈ 18.8 µM); in the data set with Candida albicans, 62.5 µg/mL (≈ 301 µM); in data set [2], 3.9 µg/mL (≈ 18.8 µM). The minimum inhibitory concentration (MIC) against Aspergillus niger stood at 31.2 µg/mL (≈ 151 µM); with Candida tropicalis, 7.81 µg/mL (≈ 37.6 µM); against Aspergillus flavus it was 62.5 µg/mL (≈ 301 µM); with Saccharomyces cerevisiae it was 3.9 µg/mL (≈ 18.8 µM). Moreover, the GI50 in the data set on NCI-H460, in the data set on MCF7 and in the data set on SF-268 was above 10 µg/mL in each case. Also, the HC50 in data set [1] is above 250 µg/mL.
